Structures are written as SMILES.

A short description of this assay: Inhibition of CK2 in rat liver. Put shortly:
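Native CK2 purified from rat liver. Started with kinase, stopped at 10 min with orthophosphoric acid. Read by phosphocellulose filter binding and counting. Three independent experiments, values averaged.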

The term IC50 denotes the midpoint of a concentration-inhibition curve. Take `O=c1c2c(O)cccc2oc2c([N+](=O)[O-])ccc(O)c12`: 0.4 µM corresponded to half-maximal inhibition (IC50).
Take `Cc1cc(=O)oc2cc(O)cc(O)c12` [5,7-DIHYDROXY-4-METHYLCOUMARIN]: the half-inhibitory concentration (IC50) worked out at 35 µM.
Consider `O=C(O)/C=C/c1cc(Br)c(Br)c(Br)c1Br`, for which the IC50 is 0.11 µM.
As a reminder, the Ki is the dissociation constant of the complex between target and ligand, obtained from inhibition or displacement. On to `Cc1c(Br)c(=O)oc2c(Br)c(O)ccc12`, for which the concentration for half-maximal inhibition (IC50) amounted to 0.1 µM and the affinity, expressed as Ki, was 60 nM.
The molecule `O=c1oc2c(O)c(O)cc3c(=O)oc4c(O)c(O)cc1c4c23` [ELLAGIC ACID] had a half-inhibitory concentration (IC50) of 0.04 µM.
`COc1cc(O)cc2oc(=O)c(C)cc12` yielded an IC50 greater than 40 µM.
On to `O=c1cc(CCl)c2ccc(O)cc2o1`, for which the 50% inhibitory concentration (IC50) was greater than 40 µM.
As for `Cc1cc(=O)oc2cc(O)ccc12` [HYMECROMONE], the IC50 is greater than 100 µM.
Same read-out and setting: under `COc1c(O)c(-c2ccnnc2)cc2ccc(=O)oc12` stands greater than 100 µM; under `CCOC(=O)c1cc2c(Br)cccc2oc1=O`, 118 µM; under `Cc1cc(=O)oc2cc3c([N+](=O)[O-])c(O)ccc3cc12`, 0.3 µM.
Take `Cc1cc(=O)oc2c(C)c(O)c([N+](=O)[O-])cc12`: the 50% inhibitory concentration (IC50) was found to be 30 µM.
Molecule `Cc1cc(=O)oc2c(C=O)c(O)ccc12` came in with an IC50 greater than 40 µM.
In turn, `Cc1c(Br)c(=O)oc2c(C=O)c(O)ccc12` displayed a 50% inhibitory concentration (IC50) of 3.3 µM.
The molecule `O=c1ccc2ccc(O)cc2o1` [UMBELLIFERONE] had an IC50 greater than 100 µM.
Molecule `Cc1c(Br)c(=O)oc2c(Br)c(O)c(O)cc12` yielded an IC50 of 2 µM.
Molecule `O=c1ccc2c(O)cc(O)cc2o1` displayed a 50% inhibitory concentration (IC50) of 35 µM.
Consider `Cc1c(Br)c(=O)oc2c(O)c(O)ccc12`, for which the midpoint of inhibition, the IC50, lay at 10.5 µM.
As for `Cc1c(Br)c(=O)oc2c(Br)c(N)ccc12`, the half-inhibitory concentration (IC50) is greater than 40 µM.

The values above are taken from ChEMBL document CHEMBL1142299, “Coumarin as attractive casein kinase 2 (CK2) inhibitor scaffold: an integrate approach to elucidate the putative binding motif and explain structure-activity relationships” (J Med Chem, 2008).
